# Assay results as given in ChEMBL document CHEMBL3286113, “New potent antibacterial oxazolidinone (MRX-I) with an improved class safety profile” (J Med Chem, 2014).
# Assays:
# Rattus norvegicus [1] = test: Toxicity in female rat assessed as change in bone marrow at 200 to 300 mg/kg/day, po bid administered for 4 weeks; type: organism-based; set-up: route oral; details: in vivo, 672 h
# Outline: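 Rats given the drug orally twice daily for 4 weeks, 10 rats per gender per group. Doses were 20, 100 and 200/300 mg/kg/day, with the top dose raised from 200 to 300 on day 15. Linezolid comparator at 100 and 200 mg/kg/day. Followed by a 4-week recovery. Mortality, body weight, hematology and bone marrow examined. TK blood sampled on days 1, 14 and 28.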
# [2] = AUC (0 to t) in male rat at 15 mg/kg, po; type: ADME, organism-based; set-up: dose 15 mg/kg, route oral; details: plasma
# Outline: (§1)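 Rat PK by gender, with single oral doses of 5, 15 and 45 mg/kg and an iv dose of 5 mg/kg. Tmax, Cmax, T1/2 and AUC0−t were reported per gender.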
# [3] = Elimination half life in fasted human at 300 mg, po administered as single dose; type: ADME, organism-based; details: in vivo, read-out: beta t1/2 (converted)
# Outline: (§2)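 Healthy volunteers (12; six of each sex) in a three-period Latin-square crossover. Each received single oral doses of 300, 600 and 900 mg under fasting conditions, with a 1-week washout between doses. Parameters from a noncompartmental model.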
# Rattus norvegicus [4] = test: Toxicity in female rat assessed as effect on hemoglobin level at 100 mg/kg/day, po bid administered for 4 weeks (reference value: 141.8 g/L); type: organism-based; set-up: route oral; details: in vivo, 672 h
# Staphylococcus aureus [5] = test: Antibacterial activity against methicillin-resistant Staphylococcus aureus; type: functional
# [6] = Elimination half life in fasted human at 900 mg, po administered as single dose; type: ADME, organism-based; details: in vivo, read-out: beta t1/2 (converted); outline: as §2
# Rattus norvegicus [7] = test: Dose normalized Cmax in po dosed rat; type: ADME, organism-based; details: in vivo
# Streptococcus anginosus = test: Antibacterial activity against Streptococcus anginosus; type: functional
# Rattus norvegicus [8] = test: Toxicity in female rat assessed as effect on WBC count at 20 mg/kg/day, po bid administered for 4 weeks (reference value: 3.66 x 10^9/L); type: organism-based; set-up: route oral; details: in vivo, 672 h
# Rattus norvegicus [9] = test: Toxicity in rat assessed as rate of body weight gain at 100 mg/kg, po bid measured over 4 weeks of test period; type: organism-based; set-up: dose 100 mg/kg, route oral; details: in vivo, 672 h
# Rattus norvegicus [10] = test: Toxicity in female rat assessed as effect on reticulocyte count at 20 mg/kg/day, po bid administered for 4 weeks (reference value: 1.48%); type: organism-based; set-up: route oral; details: in vivo, 672 h
# [11] = Toxicity in po dosed rat administered as bid for 4 weeks; type: organism-based; details: in vivo
# Streptococcus sanguinis = test: Antibacterial activity against Streptococcus sanguinis; type: functional
# [12] = Tmax in fasted human at 900 mg, po administered as single dose; type: ADME, organism-based; details: in vivo
# Outline: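 Randomized single-dose, three-period Latin-square crossover in 12 healthy volunteers (six per gender), fasting. Single oral doses of 300, 600 and 900 mg were separated by a 1-week washout. PK parameters were derived by noncompartmental analysis.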
# Homo sapiens [13] = test: Toxicity in human assessed as change in RBC count at 600 to 800 mg, po administered as single dose with meal on day 1 and day 15 followed by bid with meal on day 2 to day 14 measured during compound treatment; type: organism-based; details: in vivo
# Staphylococcus aureus [14] = test: Antibacterial activity against Staphylococcus aureus measured after 5 serial passages; type: functional
# Staphylococcus aureus [15] = test: Antibacterial activity against Staphylococcus aureus measured after 4 serial passages; type: functional
# [16] = AUC (0 to 24 hrs) in human at 800 mg, po administered as single dose with meal measured on day 1; type: ADME, organism-based; set-up: dose 800 mg, time < 24 hr, route oral; details: plasma
# Outline: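 Randomized, double-blind, placebo-controlled multiple-dose study in 32 healthy subjects (half male, half female). Subjects took 28 oral doses of 600 or 800 mg over 15 days, each with a meal. A single dose was given on days 1 and 15 for full PK, and doses were given Q12h from day 2 to day 14. AUC0−24 was measured on days 1 and 15.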
# [17] = Cmax in human at 600 mg, po administered as single dose with meal measured on day 1; type: ADME, organism-based; set-up: dose 600 mg, route oral; details: in vivo
# Outline: (§3)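 Randomized, double-blind, placebo-controlled multiple-dose study in 32 healthy subjects, half male and half female. Each dose was taken with a meal, at 600 or 800 mg, 28 doses over 15 days. A single dose on days 1 and 15 gave full PK; BID (Q12h) dosing ran on days 2–14.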
# Staphylococcus aureus [18] = test: Antibacterial activity against Staphylococcus aureus in po dosed mouse septicemia model; type: functional
# [19] = AUC (0 to t) in male rat at 5 mg/kg, iv; type: ADME, organism-based; set-up: dose 5 mg/kg, route intravenous; details: plasma; outline: as §1
# [20] = Tmax in po dosed rat; type: ADME, organism-based; details: in vivo
# [21] = AUC (0 to infinity) in human at 900 mg, po administered as single dose at 30 mins post fat meal; type: ADME, organism-based; set-up: dose 900 mg, time infinity, route oral; details: plasma
# Outline: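 Crossover study in 12 subjects (6 of each gender). Each received a single oral 900 mg dose either fasting or 30 min after a fat-containing meal, and AUC0−inf was determined.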
# Rattus norvegicus [22] = test: Toxicity in female rat assessed as effect on mean corpuscular volume at 20 mg/kg/day, po bid administered for 4 weeks (reference value: 53.72 fL); type: organism-based; set-up: route oral; details: in vivo, 672 h
# Staphylococcus = test: Antibacterial activity against coagulase-negative Staphylococcus; type: functional
# Cytochrome P450 2C9 = Cytochrome P450 2C9 (Homo sapiens, UniProt P11712); test: Inhibition of CYP2C9 (unknown origin) at 1 to 200 uM; type: ADME
# Homo sapiens [23] = test: Drug uptake in human at 600 to 800 mg, po administered as single dose with meal measured on day 1 and day 15; type: ADME, organism-based; details: in vivo; outline: as §3
# Enterococcus faecalis = test: Antibacterial activity against vancomycin-sensitive/high-level gentamycin-resistant Enterococcus faecalis isolate HH22 in po dosed mouse systemic infection model; type: functional; details: EnGen0297, po
# Canis familiaris [24] = test: Dose normalized Cmax in po dosed dog; type: ADME, organism-based, Canis lupus familiaris; details: in vivo
# Staphylococcus aureus [25] = test: Antibacterial activity against methicillin-resistant Staphylococcus aureus isolate 0605 in mouse thigh infection model assessed as reduction of log10 CFU per thigh at 20 mg/kg, po; type: functional
# Canis familiaris [26] = species: Canis familiaris; test: Drug uptake in dog measured over 7 days; type: ADME, organism-based, Canis lupus familiaris; details: in vivo, 168 h
# [27] = biological target: T1, Amine oxidase [flavin-containing] A (Homo sapiens, UniProt P21397); test: Inhibition of MAO-A (unknown origin) using tyramine as substrate after 30 to 60 mins by fluorescence plate reader analysis
# T1 sequence (P21397 whole entry): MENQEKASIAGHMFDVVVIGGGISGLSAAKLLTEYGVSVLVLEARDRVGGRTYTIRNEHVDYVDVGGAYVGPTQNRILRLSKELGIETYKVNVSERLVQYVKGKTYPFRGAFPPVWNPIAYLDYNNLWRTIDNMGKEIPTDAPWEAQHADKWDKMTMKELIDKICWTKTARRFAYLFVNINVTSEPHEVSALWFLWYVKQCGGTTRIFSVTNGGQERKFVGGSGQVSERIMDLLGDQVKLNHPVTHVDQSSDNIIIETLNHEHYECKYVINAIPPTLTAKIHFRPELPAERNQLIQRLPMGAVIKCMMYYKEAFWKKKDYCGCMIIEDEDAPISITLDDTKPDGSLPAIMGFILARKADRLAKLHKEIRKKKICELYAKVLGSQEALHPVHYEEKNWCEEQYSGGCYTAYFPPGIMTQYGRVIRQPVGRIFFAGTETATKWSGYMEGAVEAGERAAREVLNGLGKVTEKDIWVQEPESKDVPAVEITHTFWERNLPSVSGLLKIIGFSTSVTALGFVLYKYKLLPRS
# Sequence of Cytochrome P450 2C9 (P11712 whole entry): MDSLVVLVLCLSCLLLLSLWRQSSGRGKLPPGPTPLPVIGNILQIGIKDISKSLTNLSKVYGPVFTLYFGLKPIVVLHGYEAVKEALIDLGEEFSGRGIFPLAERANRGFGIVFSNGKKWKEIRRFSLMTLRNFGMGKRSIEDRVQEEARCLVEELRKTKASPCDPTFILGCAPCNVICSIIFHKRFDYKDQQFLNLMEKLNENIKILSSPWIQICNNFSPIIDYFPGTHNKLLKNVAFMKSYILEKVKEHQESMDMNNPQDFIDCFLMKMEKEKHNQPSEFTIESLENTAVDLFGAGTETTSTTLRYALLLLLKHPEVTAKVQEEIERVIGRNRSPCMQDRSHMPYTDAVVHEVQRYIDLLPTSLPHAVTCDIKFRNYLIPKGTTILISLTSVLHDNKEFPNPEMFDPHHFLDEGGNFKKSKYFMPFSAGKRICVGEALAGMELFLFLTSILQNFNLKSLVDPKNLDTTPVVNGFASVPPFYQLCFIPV
smiles,measurement,setting,value
O=C1C=CN(c2c(F)cc(N3C[C@H](CNc4ccon4)OC3=O)c(F)c2F)CC1 [CONTEZOLID],Activity,Rattus norvegicus [1],Toxic
same,AUC(0-t),[2],34300 ng·h/mL
same,half-life,[3],2.18 h
same,Activity,Rattus norvegicus [4],134.8 g/L
same,MIC90,Staphylococcus aureus [5],0.5 µg/mL
same,half-life,[6],4.9 h
same,Cmax/dose,Rattus norvegicus [7],1065 ng/mL/(mg/kg)
same,MIC50,Streptococcus anginosus,0.5 µg/mL
same,MIC90,Streptococcus anginosus,1 µg/mL
same,Activity,Rattus norvegicus [8],4.5 ×10⁹ /L
same,Activity,Rattus norvegicus [9],Non-toxic
same,Activity,Rattus norvegicus [10],1.3%
same,NOAEL at 672 h,[11],100 mg/kg/day
same,MIC,Streptococcus sanguinis,0.25 µg/mL
same,Tmax,[12],1.4 h
same,Activity,Homo sapiens [13],Non-toxic
same,MIC,Staphylococcus aureus [14],2 µg/mL
same,MIC,Staphylococcus aureus [15],2 µg/mL
same,AUC(0-t) at 24 h,[16],91800 ng·h/mL
same,Cmax,[17],20300 ng/mL
same,ED50,Staphylococcus aureus [18],7.9 mg/kg
same,AUC(0-t),[19],12900 ng·h/mL
same,Tmax,[20],0.5 h
same,AUC(0-inf),[21],141000 ng·h/mL
same,Activity,Rattus norvegicus [22],54.52 fL
same,MIC50,Staphylococcus,0.5 µg/mL
same,MIC90,Staphylococcus,0.5 µg/mL
same,inhibition (INH),Cytochrome P450 2C9,Not Active
same,Drug uptake,Homo sapiens [23],Not Active
same,ED50,Enterococcus faecalis,7.4 mg/kg
same,Cmax/dose,Canis familiaris [24],259 ng/mL/(mg/kg)
same,deltalog10CFU,Staphylococcus aureus [25],3.6
same,Drug uptake,Canis familiaris [26],Not Active
same,IC50,[27],103 µM
